Among the data in the array DNA melting data of Ke et al. (doi:10.1101/2024.01.08.574731) are Tm and folding enthalpy values, retold here.

A short description of data set [1]: melting temperature; fluorescence melt of hairpins on a sequencing array, two-state fit, raised by 9.35 °C to match UV melts. The conditions noted are these: sodium 0.088 M. The gist of the method:
(§1)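 To match UV melts, fitted temperatures were raised by 9.35 °C. These fits were bootstrapped two-state models that gave melting temperature and folding enthalpy, combined by inverse variance over four replicates. The input was normalised Cy3 fluorescence of library hairpins with annealed Cy3 and quencher oligos on a sequenced MiSeq flow cell, imaged in 50 mM Na-HEPES pH 8.0, 25 mM NaCl in 2.5 °C steps up to 60 °C.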

Data set [2] is described as follows: folding enthalpy; higher = less favourable; fluorescence melt of hairpins on a sequencing array, two-state fit. The conditions noted are these: sodium 0.088 M. The gist of the method: as §1

Regarding GACGCCGAAAGGCGAGTC ((((((....)))..))), in data set [1], the Tm stood at 43.7 °C. Moreover, the folding enthalpy in data set [2] was -8.04 kcal/mol.
In the case of GACGCCGGAAACGGTGTC (((.(((....))).))), the Tm in data set [1] turned out to be 63.9 °C. Besides, the folding enthalpy in data set [2] is -45.9 kcal/mol.
Turning to GACGCGGCGAAAGCCGTC (((..(((....)))))), the Tm in data set [1] came to 32.6 °C. The folding enthalpy in data set [2] is -5.1 kcal/mol.
Consider GACGCGGGAAACCGTGTC (((.(((....))).))), for which the Tm in data set [1] was determined as 58.2 °C. Further, the folding enthalpy in data set [2] is -39.4 kcal/mol.
Take GACGCTGGAAACAGCATC ((.((((....)))).)): the Tm in data set [1] is 41.3 °C. In data set [2], the folding enthalpy is -12.7 kcal/mol.
With GACGGCGAAAGCCCAGTC ((((((....)))..))), in data set [1], the Tm turned out to be 41.8 °C. For the same sequence, the folding enthalpy in data set [2] was -13.1 kcal/mol.
Consider GACGGCGAAAGCCGAGTC ((((((....)))..))), for which the Tm in data set [1] is 45.8 °C. The folding enthalpy in data set [2] is -8.09 kcal/mol.
The like results for GACGGCGGAAACACCGCC (.(((.(....).))).) were, in that order, 44.1 °C and -10.1 kcal/mol.
As for GACGGCGGAAACGTCGTC ((((.((....)).)))), in data set [1], the Tm worked out at 61.1 °C. The folding enthalpy in data set [2] was -52.8 kcal/mol.
Consider GACGGGCGAAAGCCAGTC (((.(((....))).))), for which the Tm in data set [1] stood at 67.9 °C. Besides, in data set [2], the folding enthalpy is -21.7 kcal/mol.
The like results for GACGGGGGAAACCTCGTC ((((.((....)).)))) were, in that order, 55.1 °C and -31.7 kcal/mol.
With GACGGTGAAAACCGTC ((((((....)))))), the Tm in data set [1] was found to be 68.5 °C. The folding enthalpy in data set [2] was -32.1 kcal/mol.
The corresponding values for GACGGTGGAAACGCCGTC (((((.(....).))))) are 62.9 °C and -37.7 kcal/mol.
As to GACGTACGAAAGTAGGTC (((.(((....))).))), the Tm in data set [1] was 52.6 °C. In addition, the folding enthalpy in data set [2] is -38.5 kcal/mol.
With GACGTACGAAAGTATGTC (((.(((....))).))), the Tm in data set [1] is 54.6 °C. Besides, the folding enthalpy in data set [2] was -43.4 kcal/mol.
In the case of GACGTAGAAATACGTC ((((((....)))))), in data set [1], the Tm was 55 °C. Further, the folding enthalpy in data set [2] is -38.5 kcal/mol.
For GACGTCCGAAAGGAGGTC (((.(((....))).))), the Tm in data set [1] turned out to be 58.3 °C. Further, in data set [2], the folding enthalpy is -30.9 kcal/mol.
In the case of GACGTCGGAAACGATGTC (((.(((....))).))), the Tm in data set [1] was 54.7 °C. For the same sequence, in data set [2], the folding enthalpy is -52.2 kcal/mol.
Regarding GACGTGCGAAAGCAGGTC (((.(((....))).))), the Tm in data set [1] was 62.4 °C. The folding enthalpy in data set [2] is -36.2 kcal/mol.
The corresponding values for GACGTGGGAAACCACACC (..((((....))))..) are 25.5 °C and -11.9 kcal/mol.
Take GACGTGGGAAACCACATC ((.((((....)))).)): in data set [1], the Tm was found to be 34.5 °C. For the same sequence, in data set [2], the folding enthalpy is -17.4 kcal/mol.
The corresponding values for GACGTGGGAAACCATGTC (((.(((....))).))) are 51.4 °C and -42.7 kcal/mol.
The like results for GACGTGGGAAACCGCGTC ((((.((....)).)))) were, in that order, 61.5 °C and -43.8 kcal/mol.
The corresponding values for GACGTTGAAAAACGTC ((((((....)))))) are 60.1 °C and -33.9 kcal/mol.
On to GACGTTGGAAACAACACC (..((((....))))..), for which the Tm in data set [1] was 25.2 °C. Besides, in data set [2], the folding enthalpy is -9.55 kcal/mol.
For GACGTTGGAAACGATGTC (((.(.(....).).))), in data set [1], the Tm stood at 33.4 °C. Besides, in data set [2], the folding enthalpy is -16.9 kcal/mol.
For the sequence GACTAACGAAAGTTCGTC (((.(((....))).))), the Tm in data set [1] came to 42.5 °C. Further, the folding enthalpy in data set [2] was -30.5 kcal/mol.
As to GACTAACGAAAGTTTGTC (((.(((....))).))), the Tm in data set [1] amounted to 47 °C. Also, the folding enthalpy in data set [2] is -30.9 kcal/mol.
The corresponding values for GACTAAGAAATTAGTC ((((((....)))))) are 40.5 °C and -24.9 kcal/mol.
Regarding GACTAAGCGAAAGCTGTC (((..(((....)))))), the Tm in data set [1] was 45 °C. Moreover, in data set [2], the folding enthalpy was -15 kcal/mol.
Consider GACTACCGAAAGGTCGTC (((.(((....))).))), for which, in data set [1], the Tm came out at 48.6 °C. Also, the folding enthalpy in data set [2] was -39.4 kcal/mol.
On to GACTACCGAAAGGTGGTC (((.(((....))).))), for which the Tm in data set [1] is 58.4 °C. The folding enthalpy in data set [2] was -38.6 kcal/mol.
The like results for GACTACGAAAGTAACGTC ((((((....)))..))) were, in that order, 31.8 °C and -16 kcal/mol.
The corresponding values for GACTACGAAAGTACAGTC ((((((....)))..))) are 34 °C and -18.3 kcal/mol.
The like results for GACTACGAAAGTACGGTC ((((((....)))..))) were, in that order, 32 °C and -20.4 kcal/mol.
As to GACTACGAAAGTATCGTC ((((((....)))..))), the Tm in data set [1] came to 31.1 °C. In addition, the folding enthalpy in data set [2] was -20.4 kcal/mol.
